ChEMBL document CHEMBL4004812, “Semisynthesis of (-)-Rutamarin Derivatives and Their Inhibitory Activity on Epstein-Barr Virus Lytic Replication” (J Nat Prod, 2017)
Active and inactive are the calls of the source. No cut-off for these calls is given here.

Tests used:
[1] = system: Human gammaherpesvirus 4; experiment: Inhibition of TPA/sodium butyrate-induced EBV lytic DNA replication in human P3HR1 cells incubated for 48 hrs post TPA/sodium butyrate induction by real-time PCR method; format: functional, cell-based; settings: for IC50: human gammaherpesvirus 4, P3HR-1, 48 h
In short: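 P3HR-1 cells were induced with TPA (20 ng/mL) plus sodium butyrate (0.3 mM) and given varied compound concentrations 3 h later. Total cellular DNA was purified 48 h postinduction. EBV DNA content was taken as (induced − noninduced) over the same difference in untreated cells, and IC50 was derived from the dose-response curve.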

[2] = (§1) Cytotoxicity against human P3HR1 cells assessed as decrease in cell viability after 2 days by trypan blue staining-based light microscopic method; parameters: species or system P3HR-1; settings: P3HR1 cells
In short: (§2)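 EBV-positive Burkitt's lymphoma P3HR-1 (clone 16) cells were grown in RPMI 1640 with 10% FBS, streptomycin and penicillin. They were exposed to the compounds, and viable cells were counted by Trypan blue exclusion under a light microscope 2 days post-treatment. Viability was expressed relative to untreated control cells, and CC50 was fitted from dose-response curves.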

[3] = Selectivity index, ratio of CC50 for human P3HR1 cells to IC50 for TPA/sodium butyrate-induced EBV lytic DNA replication
In short: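 SI = CC50/IC50. CC50 came from Trypan blue viability counts 2 days after treatment. IC50 came from EBV DNA content 48 h after TPA/butyrate induction of P3HR-1 cells, with compound added at 3 h.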

[4] = system: P3HR-1; experiment: Cytotoxicity against human P3HR1 cells assessed as decrease in cell viability at 10 uM after 2 days by trypan blue staining-based light microscopic method; settings: p3hr-1, 48 h; in short: as §2
[5] = system: P3HR-1; experiment: as §1; settings: p3hr-1, 48 h; in short: as §2

Row | IC50 [1] [µM] | SMILES | CC50 at 48 h [2] [µM] | Ratio CC50/IC50 [3] | inhibition [1] | other results
1 | 0.76 | C=CC(C)(C)c1cc2cc3c(cc2oc1=O)O[C@@H](C(C)(C)OC(=O)CNCCc1ccc(F)cc1)C3 | 42.6 | 56 |  | 
2 |  | C=CC(C)(C)c1cc2cc3c(cc2oc1=O)O[C@@H](C(C)(C)OC(=O)CCl)C3 |  |  |  | Activity [4]: Toxic
3 |  | C=CC(C)(C)c1cc2cc3c(cc2oc1=O)O[C@@H](C(C)(C)OC(=O)NCCO)C3 |  |  | Active | 
4 | 7 | C=CC(C)(C)c1cc2cc3c(cc2oc1=O)O[C@H](C(C)(C)OC(C)=O)C3 | > 150 | >21 |  | 
5 |  | C=CC(C)(C)c1cc2cc3c(cc2oc1=O)O[C@@H](C(C)(C)OC(=O)OCCc1ccccc1)C3 |  |  | inactive | Activity [5]: Toxic
6 | 1.4 | C=CC(C)(C)c1cc2cc3c(cc2oc1=O)O[C@@H](C(C)(C)OC(=O)NCCc1ccc(F)cc1)C3 |  |  |  | 
7 | 6.2 | C=CC(C)(C)c1cc2cc3c(cc2oc1=O)O[C@@H](C(C)(C)OC(=O)OCCc1ccccn1)C3 | 42.7 | 7 |  | 
8 |  | C=CC(C)(C)c1cc2cc3c(cc2oc1=O)O[C@@H](C(C)(C)OC(=O)NCCCCN)C3 |  |  | Active | 
9 | 2 | C=CC(C)(C)c1cc2cc3c(cc2oc1=O)O[C@@H](C(C)(C)OC(=O)CNC1CCCC1)C3 | 40.8 | > 20 |  | 
10 |  | C=CC(C)(C)c1cc2cc3c(cc2oc1=O)O[C@@H](C(C)(C)OC(=O)CNCC1CCCO1)C3 (stereo partly drawn) |  |  | Active | 
11 |  | C=CC(C)(C)c1cc2cc3c(cc2oc1=O)O[C@@H](C(C)(C)OC(=O)CNCCCC)C3 |  | <3 | Active | Activity [5]: Toxic
12 | 1.5 | C=CC(C)(C)c1cc2cc3c(cc2oc1=O)O[C@@H](C(C)(C)OC(=O)OCCc1ccc(CC)cn1)C3 | 1200 | 801 |  | 
13 | 4.5 | C=CC(C)(C)c1cc2cc3c(cc2oc1=O)O[C@@H](C(C)(C)OC(=O)c1ccccc1)C3 | 370 | 83 |  | 
14 |  | C=CC(C)(C)c1cc2cc3c(cc2oc1=O)OC(C(C)(C)OC(=O)OCCc1scnc1C)C3 (stereo not drawn) |  |  | Active | 
15 |  | C=CC(C)(C)c1cc2cc3c(cc2oc1=O)O[C@@H](C(C)(C)OC(=O)NCCOC(C)=O)C3 |  |  | Active | 
16 | 2.1 | C=CC(C)(C)c1cc2cc3c(cc2oc1=O)O[C@@H](C(C)(C)OC(=O)C=C(C)C)C3 | > 100 | >47 |  | 
17 |  | C=CC(C)(C)c1cc2cc3c(cc2oc1=O)O[C@@H](C(C)(C)OC(=O)OCc1ccccn1)C3 |  |  | Active | 
18 |  | C=CC(C)(C)c1cc2cc3c(cc2oc1=O)O[C@@H](C(C)(C)OC(=O)CNCc1ccco1)C3 |  |  | Active | 
19 |  | C=CC(C)(C)c1cc2cc3c(cc2oc1=O)O[C@@H](C(C)(C)OC(=O)CNC)C3 |  | <3 | Active | Activity [5]: Toxic
20 | 0.83 | C=CC(C)(C)c1cc2cc3c(cc2oc1=O)O[C@@H](C(C)(C)OC(=O)OCCN1C(=O)c2ccccc2C1=O)C3 | > 100 | >120 |  | 
21 |  | C=CC(C)(C)c1cc2cc3c(cc2oc1=O)O[C@@H](C(C)(C)OC(=O)NCCN)C3 |  |  | Active | 
22 | 13.8 | C=CC(C)(C)c1cc2cc3c(cc2oc1=O)O[C@@H](C(C)(C)OC(C)=O)C3 | > 140 | >10 |  | 
23 | 0.32 | C=CC(C)(C)c1cc2cc3c(cc2oc1=O)O[C@@H](C(C)(C)OC(=O)OCCc1ccncc1)C3 | 67.6 | 211 |  | 
24 |  | C=CC(C)(C)c1cc2cc3c(cc2oc1=O)O[C@@H](C(C)(C)OC(=O)CNCC)C3 |  | <3 | Active | Activity [5]: Toxic
25 |  | C=CC(C)(C)c1cc2cc3c(cc2oc1=O)O[C@@H](C(C)(C)OC(=O)NCCC#N)C3 |  |  | Active | 

Row | SMILES | IC50 [1] [µM] | CC50 at 48 h [2] [µM] | Ratio CC50/IC50 [3] | inhibition [1] | other results
26 | C=CC(C)(C)c1cc2cc3c(cc2oc1=O)O[C@@H](C(C)(C)O)C3 | 69.9 |  |  |  | 
